In PubChem BioAssay:
Calls of active or inactive are those of the source. Unless noted, no stated cut-off is given here; in the data, active means inhibition above about 31%; inactive means the rest.

Columns and labels:
[1] = HUVEC growth inhibition – cell-based, human, primary screen (AID 575;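 active means viability at or below 30% in both replicate assays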;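 further: 100% = median of untreated cell wells with 0.1% DMSO on each plate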); conditions: HUVEC proliferation, CellTiter-Glo luminescence, 72 h; at 10 µM; stronger effect = lower value
Summary of the method: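 Test system: HUVEC primary cells. Quantity: 1250 endothelial cells in each well. Dosing: single-point 10 µM, DMSO 0.1% final. Incubation: 72 h treatment at 37 °C. Measured by: CTG luminescence. Control set: DMSO cell controls and MePR drug controls. Plate: collagen-coated 384-well format.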

[2] = H69AR cell proliferation blockers – human, duplicate replicates, primary screen (AID 580;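 active means viability at or under a set limit in both replicates, limit being median viability minus 3 SD, cut at about 48% in these data, passing the limit was not always enough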;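 further: 100% = mean luminescence of untreated wells and 0% = no signal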); conditions: H69AR lung tumor cells viability, ATP luminescence, 72 h; at 10 µM; stronger effect = lower value
[3] = MRP1 drug-resistance reversers in H69AR cells – cell-based, doxorubicin co-treatment, pilot screen (AID 601;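 active means viability loss from added drug above about 55%, and viability with drug at most 40%, in both replicates, limit read from the data, passing the limit was not always enough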); conditions: CellTiter-Glo, 72 h, at 10 µM; for differential viability (reversal): stronger effect = higher value
[4] = yeast transport mutant growth inhibition pilot in 384-well plates, post-Golgi transport modulator project (AID 636); conditions: absorbance 615 nm, about 18 h, stronger effect = higher value
[5] = growth suppression of yeast trafficking mutant, preliminary HTS, modulators of trafficking downstream of Golgi apparatus project, 1536-format plate, OD 615 nm (AID 637; in the data active means inhibition above about 30%); conditions: yeast transport mutant growth, absorbance 615 nm, 18 h; stronger effect = higher value
[6] = H69AR cells + 2 uM doxorubicin, measured here: viability with 2 uM doxorubicin, stronger effect = lower value
[7] = H69AR cells, compound alone cytotoxicity

| Structure (SMILES) | viability [1] | viability [2] | differential viability (reversal) ([3]; H69AR cells + 2 uM doxorubicin) | viability [3, 6] | viability [3, 7] | inhibition [4] | inhibition [5] |
| --- | --- | --- | --- | --- | --- | --- | --- |
| COc1cc2c(cc1OC)CN(C(=O)COc1ccc(C#N)cc1)CC2 | 93% (inactive) | 84.8% (inactive) | -12% (inactive) | 96.8% | 84.8% | 0.52% (inactive) | -4.44% (inactive) |
| COc1cc(S(=O)(=O)N(C)C)ccc1F | 95.4% (inactive) | 91.7% (inactive) | 9.55% (inactive) | 82.1% | 91.7% | -6.67% (inactive) | 3.65% (inactive) |
| CCOC(=O)c1ccc(NS(=O)(=O)c2ccc(SC)cc2)cc1 | 99% (inactive) | 108% (inactive) | 10.8% (inactive) | 97.4% | 108% | -7.11% (inactive) | -3.81% (inactive) |
| Cc1ccc2[nH]c(=O)c(CN(CCc3ccccc3)Cc3nnnn3CC3CCCO3)cc2c1 (configuration not stated) | 77.1% (inactive) | 78.5% (inactive) | 0.205% (inactive) | 78.3% | 78.5% | 1.45% (inactive) | -5.87% (inactive) |
| Cc1ccc(C)c(Cn2c(=O)n(CCC(=O)NCc3ccco3)c(=O)c3sccc32)c1 | 74.6% (inactive) | 87.7% (inactive) | -0.04% (inactive) | 87.7% | 87.7% | -2.86% (inactive) | -0.63% (inactive) |
| CCc1c(C)nc(N)n2c(SCC(=O)N3CCCc4ccccc43)nnc12 | 107% (inactive) | 100% (inactive) | 11.3% (inactive) | 89.1% | 100% | -3.29% (inactive) | -0.32% (inactive) |
| Cn1nc(-c2ccc(C(=O)NCC3CCCO3)cc2)c2ccccc2c1=O (configuration not stated) | 88.3% (inactive) | 84.7% (inactive) | 13.5% (inactive) | 71.2% | 84.7% | -3.12% (inactive) | 7.14% (inactive) |
| CCOC(=O)c1cc2c(=O)n3cccc(C)c3nc2n(CCOC)c1=NC(=O)c1ccncc1 | 104% (inactive) | 82.6% (inactive) | -10.1% (inactive) | 92.6% | 82.6% | -4.13% (inactive) | 3.33% (inactive) |
| CN(CC(=O)Nc1ccncc1)S(=O)(=O)c1ccccc1 | 110% (inactive) | 95.8% (inactive) | 11.9% (inactive) | 83.9% | 95.8% | -7.63% (inactive) | -0.63% (inactive) |
| O=C(Nc1nccs1)c1cccc(NC(=O)C2CC2)c1 | 103% (inactive) | 87.5% (inactive) | 8.43% (inactive) | 79.1% | 87.5% | -6.13% (inactive) | -0.48% (inactive) |
| COc1ccc2c(c1)c1c(n2C(C)=O)C(OC(C)=O)=NCC1 | 92.4% (inactive) | 87.4% (inactive) | -0.05% (inactive) | 87.5% | 87.4% | -5.39% (inactive) | 5.71% (inactive) |
| Nc1nnc(-c2cc3ccccc3oc2=O)s1 | 91.8% (inactive) | 91.7% (inactive) | 0.3% (inactive) | 91.4% | 91.7% | -0.66% (inactive) | 2.38% (inactive) |
| Cc1nc(SCC(=O)CC(=O)OC(C)C)c(C#N)c(C)c1C | 99.8% (inactive) | 95% (inactive) | 6.36% (inactive) | 88.7% | 95% | -2.8% (inactive) | 3.33% (inactive) |
| CC(=O)NCC(=O)OC(C)C(=O)Nc1ccc(C(C)=O)cc1 (configuration not stated) | 97.1% (inactive) | 95.2% (inactive) | -2.15% (inactive) | 97.3% | 95.2% | -6.75% (inactive) | -5.4% (inactive) |
| COCC(=O)N(Cc1ccccc1)c1ccccn1 | 83.3% (inactive) | 90.1% (inactive) | -1.27% (inactive) | 91.3% | 90.1% | -5.32% (inactive) | 9.37% (inactive) |
| CC(=O)CC(=O)Nc1ccccc1NC(C)=O | 105% (inactive) | 101% (inactive) | 8.12% (inactive) | 93.2% | 101% | -2.86% (inactive) | 1.43% (inactive) |
| O=C(COc1ccccc1Cl)N1CCCC1 | 105% (inactive) | 91.9% (inactive) | -0.435% (inactive) | 92.3% | 91.9% | 2.24% (inactive) | -4.6% (inactive) |
| COc1ccc(NC(=O)N2CCC(O)(c3cccnc3)CC2)c(OC)c1 | 83.6% (inactive) | 98.4% (inactive) | 12.3% (inactive) | 86.1% | 98.4% | -1.43% (inactive) | -1.11% (inactive) |
| O=C(COc1ccc(Cl)cc1)Nc1ncccn1 | 106% (inactive) | 107% (inactive) | 14.6% (inactive) | 92.6% | 107% | -1.05% (inactive) | 4.13% (inactive) |
| O=C(Nc1ccc(S(=O)(=O)NCCc2ccccc2)cc1)c1ccc(Br)o1 | 72.4% (inactive) | 108% (inactive) | 16.8% (inactive) | 91.5% | 108% | -1.32% (inactive) | -6.35% (inactive) |
| CCOC(=O)CC(=O)c1cc(OC)c(OC)c(OC)c1 | 97.1% (inactive) | 107% (inactive) | 11.3% (inactive) | 95.6% | 107% | -0.53% (inactive) | -3.49% (inactive) |

| Structure (SMILES) | viability [1] | viability [2] | differential viability (reversal) ([3]; H69AR cells + 2 uM doxorubicin) | viability [3, 6] | viability [3, 7] | inhibition [4] | inhibition [5] |
| --- | --- | --- | --- | --- | --- | --- | --- |
| COc1ccc(NC(=O)COc2ccccc2)c(OC)c1 | 111% (inactive) | 104% (inactive) | 23.1% (inactive) | 81% | 104% | -5.6% (inactive) | 0.16% (inactive) |
| CS(=O)(=O)Nc1ccc(C(=O)NCc2ccc3c(c2)OCO3)cc1 | 92.2% (inactive) | 96.2% (inactive) | 0.675% (inactive) | 95.5% | 96.2% | -8.29% (inactive) | -1.9% (inactive) |
| S=c1[nH]c2ccc(Cl)cc2[nH]1 | 67.4% (inactive) | 84.9% (inactive) | 6.16% (inactive) | 78.7% | 84.9% | -3.42% (inactive) | 6.35% (inactive) |
| O=C(Cc1ccccc1)Nc1ccc(CN2CCOCC2)cc1 | 105% (inactive) | 97.3% (inactive) | 6.05% (inactive) | 91.2% | 97.3% | -4.67% (inactive) | -2.38% (inactive) |
| COc1ccc(S(=O)(=O)NC(CC(=O)NCc2ccco2)c2ccco2)cc1 (configuration not stated) | 99.7% (inactive) | 103% (inactive) | 22.1% (inactive) | 81.3% | 103% | -2.08% (inactive) | 4.29% (inactive) |
| CN(C)C(=O)C12CCC(C)(c3nc4ccccc4nc31)C2(C)C (configuration not stated) | 105% (inactive) | 88.8% (inactive) | 2.95% (inactive) | 85.8% | 88.8% | 3.03% (inactive) | -4.6% (inactive) |
| Cn1c(=O)c2ccccc2n(Cc2ccccc2F)c1=O | 101% (inactive) | 85.2% (inactive) | -5.55% (inactive) | 90.8% | 85.2% | -0.66% (inactive) | 1.75% (inactive) |
| Cc1cc(NC(=O)c2ccc(Cl)cc2)no1 | 96.1% (inactive) | 87.5% (inactive) | 5.82% (inactive) | 81.7% | 87.5% | 2.86% (inactive) | 18.2% (inactive) |
| O=C(O)C1CSC2c3ccccc3C(=O)N12 (configuration not stated) | 104% (inactive) | 103% (inactive) | 15.4% (inactive) | 87.6% | 103% | -1.04% (inactive) | 3.81% (inactive) |
| O=C(Nc1ccc(S(=O)(=O)Nc2ccc(Cl)cc2)cc1)C1CCCO1 (configuration not stated) | 62% (inactive) | 90.2% (inactive) | 0.92% (inactive) | 89.3% | 90.2% | -6% (inactive) | -5.4% (inactive) |
| O=S1(=O)C=CC(Nc2cccc(Cl)c2)C1 (configuration not stated) | 76.3% (inactive) | 65.7% (inactive) | -0.23% (inactive) | 65.9% | 65.7% | -3.68% (inactive) | 4.29% (inactive) |
| Nc1nc(-c2ccc(Cl)cc2)nn1C(=O)c1cccnc1 | 98.2% (inactive) | 96.4% (inactive) | 0.94% (inactive) | 95.5% | 96.4% | 0.13% (inactive) | 4.29% (inactive) |
| Nc1nnc(Cc2ccc(Cl)cc2)s1 | 115% (inactive) | 102% (inactive) | 15.6% (inactive) | 86.3% | 102% | -6.18% (inactive) | 3.49% (inactive) |
| Cc1ccc(Cn2ccc(NC(=O)c3noc4c3CCCC4)n2)cc1 | 101% (inactive) | 112% (inactive) | 23.6% (inactive) | 88.6% | 112% | -3.25% (inactive) | 2.86% (inactive) |
| NC(=O)c1cc(-c2ccccc2)nc(Oc2ccccc2)n1 | 108% (inactive) | 98.7% (inactive) | 3.71% (inactive) | 95% | 98.7% | -8% (inactive) | -0.63% (inactive) |
| CC1=C(C(N)=O)C(c2ccc(Cl)cc2Cl)n2ncnc2N1 (configuration not stated) | 91.8% (inactive) | 101% (inactive) | 16.7% (inactive) | 84.7% | 101% | 0% (inactive) | 6.19% (inactive) |
| COc1ccc(Cl)cc1Nc1nc(NCCO)nc(N2CCCC2)n1 | 55.1% (inactive) | 89.3% (inactive) | -10.3% (inactive) | 99.6% | 89.3% | -7.57% (inactive) | 8.41% (inactive) |
| CC(=O)c1cc(-c2ccccc2)n(CC(=O)N2CCC(N3CCCCC3)CC2)c1C | 85.3% (inactive) | 82.7% (inactive) | -2.33% (inactive) | 85.1% | 82.7% | -2.73% (inactive) | 0.63% (inactive) |
| C=CCn1c(SCc2cc(=O)n3ccsc3n2)nnc1C1CCCCC1 | 93.1% (inactive) | 96.7% (inactive) | 17.5% (inactive) | 79.1% | 96.7% | -5.19% (inactive) | -0.16% (inactive) |
| Cc1ccc(S(=O)(=O)NCCCNC(=O)N2CCOCC2)cc1 | 100% (inactive) | 106% (inactive) | 13.5% (inactive) | 92.4% | 106% | -1.05% (inactive) | 3.81% (inactive) |
